Key:
Menin (Homo sapiens) [1] = biological target: T1, Menin (Homo sapiens) (UniProt O00255); test: Binding affinity to recombinant human menin protein assessed as covalent complex formation incubated for 1 hrs by LC/MS analysis; parameters: concentration or dose not given beside the values
T1 sequence (whole entry): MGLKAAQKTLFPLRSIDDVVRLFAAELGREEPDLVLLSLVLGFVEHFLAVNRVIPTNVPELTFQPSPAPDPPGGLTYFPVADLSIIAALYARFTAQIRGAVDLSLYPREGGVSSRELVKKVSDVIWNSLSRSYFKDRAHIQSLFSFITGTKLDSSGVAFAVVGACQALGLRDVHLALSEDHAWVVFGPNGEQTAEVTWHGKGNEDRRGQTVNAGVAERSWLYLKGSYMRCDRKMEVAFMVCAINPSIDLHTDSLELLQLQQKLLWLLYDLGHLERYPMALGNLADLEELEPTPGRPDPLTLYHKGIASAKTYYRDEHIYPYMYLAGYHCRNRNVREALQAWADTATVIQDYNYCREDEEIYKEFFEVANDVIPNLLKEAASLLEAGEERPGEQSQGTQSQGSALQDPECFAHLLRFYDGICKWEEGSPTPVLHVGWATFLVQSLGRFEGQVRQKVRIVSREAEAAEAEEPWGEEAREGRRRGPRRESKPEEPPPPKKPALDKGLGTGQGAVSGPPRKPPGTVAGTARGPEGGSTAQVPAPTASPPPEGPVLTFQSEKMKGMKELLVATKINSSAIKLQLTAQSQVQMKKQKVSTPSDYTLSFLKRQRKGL
Outline: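 Menin (25 mg/mL in 25 mM Tris pH 8.0, 150 mM NaCl, 5 mM DTT) incubated with compound at a 1:1.2 protein:compound molar ratio for 1 h or overnight at 4 °C. Diluted to 1 mg/mL, then reverse-phase C4 LC with a 5–100% MeCN/0.2% formic acid gradient and Q-TOF mass spectrometry to detect the covalent adduct.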

Menin (Homo sapiens) [2] = biological target: T1, Menin (Homo sapiens); test: Binding affinity to recombinant human menin protein assessed as covalent complex formation incubated for 30 mins by LC/MS analysis; parameters: concentration or dose not given beside the values
MV4-11 = test: Anti-proliferative activity against human MV4-11 cells harboring MLL/AF4 fusion protein assessed as cell growth inhibition measured after 4 days by Cell Titre Glo Luminescent Cell viability assay; assay type: functional, cell-based; conditions: MV4-11, 96 h
Menin (Homo sapiens) [3] = biological target: T1, Menin (Homo sapiens); test: Binding affinity to recombinant human menin protein assessed as covalent complex formation measured after overnight incubation by LC/MS analysis; parameters: concentration or dose not given beside the values
Menin (Homo sapiens) [4] = biological target: T1, Menin (Homo sapiens); test: Binding affinity to recombinant human menin protein assessed as covalent complex formation incubated for 10 mins by LC/MS analysis; parameters: concentration or dose not given beside the values
MOLM-13 = test: Anti-proliferative activity against human MOLM-13 cells harboring MLL/AF9 fusion protein assessed as cell growth inhibition measured after 4 days by Cell Titre Glo Luminescent Cell viability assay; assay type: functional, cell-based; conditions: MOLM-13, 96 h
[5] = Plasma concentration in mouse at 25 mg/kg, po measured after 6 hrs; assay type: ADME, organism-based
Outline: (§1)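 Mice given a single oral dose of 25 mg/kg; plasma concentrations sampled at 1, 3 and 6 h post-dose.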

[6] = Plasma concentration in mouse at 25 mg/kg, po measured after 1 hr; assay type: ADME, organism-based; outline: as §1
[7] = Plasma concentration in mouse at 25 mg/kg, po measured after 3 hrs; assay type: ADME, organism-based; outline: as §1
Menin = biological target: T2, Menin (Homo sapiens, UniProt O00255); test: Binding affinity to menin (unknown origin) incubated for 1 hr by fluorescence polarization-based competitive binding assay
T2 sequence (O00255 whole entry): T1 sequence (whole entry)

| Activity (Menin (Homo sapiens) [1]) | Activity (Menin (Homo sapiens) [2]) | IC50 (MV4-11) | Activity (Menin (Homo sapiens) [3]) | Activity (Menin (Homo sapiens) [4]) | IC50 (MOLM-13) | concentration at 6 h [5] | concentration at 1 h [6] | concentration at 3 h [7] | IC50 (Menin) | SMILES |
| --- | --- | --- | --- | --- | --- | --- | --- | --- | --- | --- |
| 0% | 0% | 0.436 µM | 45.1% | 0% | 0.504 µM | – | – | – | – | C=CC(=O)N1C[C@H]2C[C@@H]1CN2S(=O)(=O)c1ccc(N2CC(CN3CCC([C@@](CN4CCC4)(c4cccc(F)c4)[C@H]4CCC[C@@H]4NC(=O)OC)CC3)(OC)C2)cc1 |
| – | – | > 1 µM | – | – | > 10 µM | – | – | – | – | COC(=O)N[C@H]1CCC[C@@H]1[C@](CN1CCC1)(c1cccc(F)c1)C1CCN(CC2(C(=O)OC)CN(c3ccc(S(=O)(=O)C4CC4)cc3)C2)CC1 |
| – | – | – | – | – | – | 2200 ng/mL | 8260 ng/mL | 5750 ng/mL | – | COC(=O)N[C@H]1CCC[C@@H]1[C@](CN1CCC1)(c1cccc(F)c1)C1CCN(CC2(OC)CN(c3ccc(S(=O)(=O)C4CC4)cc3)C2)CC1 |
| 0% | 0% | 0.156 µM | 27% | 0% | 0.594 µM | – | – | – | 0.0038 µM | C=CC(=O)N1CCC(S(=O)(=O)c2ccc(N3CC(CN4CCC([C@@](CN5CCC5)(c5cccc(F)c5)[C@H]5CCC[C@@H]5NC(=O)OC)CC4)(OC)C3)cc2)CC1 |
| 40.5% | 22.6% | 0.074 µM | 90% | 9.8% | 0.188 µM | – | – | – | 0.0037 µM | C=CC(=O)N1CCC[C@@H](S(=O)(=O)c2ccc(N3CC(CN4CCC([C@@](CN5CCC5)(c5cccc(F)c5)[C@H]5CCC[C@@H]5NC(=O)OC)CC4)(OC)C3)cc2)C1 |
| – | – | – | – | – | – | 928 ng/mL | 624 ng/mL | 735 ng/mL | – | COC(=O)N[C@H]1CCC[C@@H]1[C@](CN1CCC1)(c1cccc(F)c1)C1CCN(CC2CN(c3ccc(S(=O)(=O)C4CC4)cc3)C2)CC1 |
| 59.4% | 40.9% | 0.112 µM | 81.5% | 24.1% | 0.402 µM | – | – | – | – | C=CC(=O)N1CC(S(=O)(=O)c2ccc(N3CC(CN4CCC([C@@](CN5CCC5)(c5cccc(F)c5)[C@H]5CCC[C@@H]5NC(=O)OC)CC4)(OC)C3)cc2)C1 |
| 37.4% | 27.9% | 0.077 µM | 93.1% | 8.8% | 0.196 µM | – | – | – | 0.003 µM | C=CC(=O)N1CCC[C@H](S(=O)(=O)c2ccc(N3CC(CN4CCC([C@@](CN5CCC5)(c5cccc(F)c5)[C@H]5CCC[C@@H]5NC(=O)OC)CC4)(OC)C3)cc2)C1 |
| 85.4% | 83.4% | 0.0023 µM | 90.9% | 36.9% | 0.0497 µM | – | – | – | 0.0027 µM | COC(=O)N[C@H]1CCC[C@@H]1[C@](CN1CCC1)(c1cccc(F)c1)C1CCN(CC2(OC)CN(c3ccc(S(=O)(=O)C4CN(C(=O)/C=C/CN(C)C)C4)cc3)C2)CC1 |
| – | – | 0.192 µM | – | – | 0.553 µM | – | – | – | – | COC(=O)N[C@H]1CCC[C@@H]1[C@](CN)(c1cccc(F)c1)C1CCN(CC2CN(c3ccc(S(=O)(=O)C4CC4)cc3)C2)CC1 |

— ChEMBL document CHEMBL5038600, “Discovery of M-1121 as an Orally Active Covalent Inhibitor of Menin-MLL Interaction Capable of Achieving Complete and Long-Lasting Tumor Regression” (J Med Chem, 2021)
